# According to PMC4031611 (Nature chemistry, 2014):
# Peptide text beside a SMILES is read from it. * marks the point of attachment. Cbz = O=C(OCc1ccccc1)*; CH2F = FC*
# Experiments:
# [1] = biological target: T1, recombinant human caspase-3 (Homo sapiens, UniProt P42574); assay: Caspase-3-mediated macrocyclization in vitro, HPLC assay; type: biochemical; details: probe 25 μM, caspase-3 4.9 × 10^−3 U/ml, 37 °C
# T1 sequence (P42574 29-175 limits assumed): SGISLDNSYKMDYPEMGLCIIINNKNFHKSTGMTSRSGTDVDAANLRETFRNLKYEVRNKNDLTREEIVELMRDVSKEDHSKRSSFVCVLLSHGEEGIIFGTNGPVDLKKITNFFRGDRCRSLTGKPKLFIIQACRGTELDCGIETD
# T1 sequence (P42574 176-277 limits assumed): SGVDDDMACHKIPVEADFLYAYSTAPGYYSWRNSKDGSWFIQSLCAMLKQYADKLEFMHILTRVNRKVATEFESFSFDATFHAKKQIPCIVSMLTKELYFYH
# [2] = test system: STS-induced apoptotic HeLa cells; assay: Flow cytometry of STS-induced apoptotic HeLa cells labelled with probe; type: cell-based, human
# In short: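 HeLa cells made apoptotic with staurosporine, or left viable, then incubated with probe (2 μM), with or without Z-VAD-fmk pretreatment (50 μM). Co-stained with a fluorescent caspase inhibitor (FLICA) as the apoptosis marker. Flow cytometry gated into four quadrants by FLICA and Cy5.5 positivity; Cy5.5 fluorescence compared between apoptotic and viable cells.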
# [3] = test system: STS-induced apoptotic HeLa cells; assay: Epifluorescence microscopy of STS-treated HeLa cells; type: cell-based, human; details: for cell labeling efficiency: then C-SNAF 2 µM 24 h, HeLa
# DOX-treated HeLa cells = assay: Epifluorescence microscopy of DOX-treated HeLa cells; type: cell-based, human; details: for cell labeling efficiency: 24 h, HeLa
# [4] = test system: lysate of apoptotic HeLa cells; assay: HPLC analysis of C-SNAF reaction in apoptotic cell lysate; type: cell-based, human; details: C-SNAF 5 μM, overnight, 37 °C
# [5] = test system: lysate of apoptotic MDA-MB-231 cells; assay: as above; type: cell-based, human; details: C-SNAF 5 μM, overnight, 37 °C
# [6] = Blood circulation and biodistribution in healthy nude mice; type: in vivo, mouse; details: 5 nmol i.v.
# [7] = Stability in mouse serum by HPLC; type: in vitro ADME
# [8] = test system: subcutaneous HeLa tumors in female nude mice; assay: In vivo fluorescence imaging of DOX-induced tumor apoptosis; set-up: species or system mouse
# In short: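 HeLa s.c. xenografts in female nu/nu mice given DOX 8 mg/kg or saline i.v. every 4 days, three times. Two days after the last dose, probe (5 nmol in saline) given i.v. and imaging started immediately: hyperspectral imager, 635±25 nm excitation, 675 nm long-pass emission, 670–900 nm collected. Cy5.5 unmixed from autofluorescence; tumor ROI intensity expressed as percent difference from saline group. Same animals also imaged after a single DOX dose.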
# HeLa tumor lysates = assay: HPLC analysis of C-SNAF reaction in tumor lysates; type: in vivo, mouse; details: C-SNAF 5 μM, 24 h incubation with tumor lysate, 675 nm
# [9] = test system: caspase-3/7 activity in HeLa tumor lysates; assay: Caspase-Glo 3/7 assay in tumor lysates; type: in vivo, mouse; details: 3X DOX 8 mg/kg i.v., Caspase-Glo 3/7, n = 4
# HeLa tumor xenograft = assay: Chemotherapy mouse model, tumor size; type: in vivo
# In short: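 Female nu/nu mice, 6 weeks old, given 2 million HeLa cells s.c. in the shoulders in 50% Matrigel/supplemented DMEM. Tumors grown to 0.7–0.9 cm on one aspect (about 10–15 days), then given DOX 8 mg/kg or saline i.v. every 4 days, three times. Body weight and caliper width/length recorded every other day; volume = (length × width²)/2.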
smiles,measurement,setting,value
CCSSC[C@@H](NC(=O)[C@H](CC(=O)O)NC(=O)[C@@H](NC(=O)[C@H](CCC(=O)O)NC(=O)[C@H](CC(=O)O)NC(C)=O)C(C)C)C(=O)N[C@@H](CCCCNC(=O)CCCCCN1C(=CC=CC=CC2=[N+](CC)c3ccc4c(S(=O)(=O)[O-])cc(S(=O)(=O)O)cc4c3C2(C)C)C(C)(C)c2c1ccc1c(S(=O)(=O)O)cc(S(=O)(=O)O)cc21)C(=O)Nc1ccc2nc(C3=N[C@@H](C(=O)NCCCOc4ccc5nc(C#N)ccc5c4)CS3)sc2c1 [C-SNAF],conversion to C-SNAF-cycl after 6 h,[1],nearly completely converted to C-SNAF-cycl
same,uptake in untreated viable HeLa cells,"[2]; probe 2 μM, 24 h, Cy5.5 fluorescence",low uptake
same,increase in Cy5.5 fluorescence of FLICA-positive apoptotic cells relative to viable cells,"[2]; probe 2 μM, 24 h, STS 2 μM 4 h, HeLa",~13 fold
same,cell labeling efficiency,[3]; STS 0.5 μM 4 h,23%
same,cell labeling efficiency,[3]; STS 2 μM 4 h,90%
same,enhancement in cell labeling efficiency,[3]; STS 0.5 to 2 μM,approximately 4 fold
same,"labeling of apoptotic cells (fluorescence microscopy, words)","[3]; probe 2 µM, 24 h, STS-treated HeLa cells",Efficient labeling
same,cell labeling efficiency,DOX-treated HeLa cells; DOX 1 μM co-incubated with C-SNAF 2 µM,9%
same,cell labeling efficiency,DOX-treated HeLa cells; DOX 5 μM co-incubated with C-SNAF 2 µM,92%
same,enhancement in cell labeling efficiency,DOX-treated HeLa cells; DOX 1 to 5 μM,approximately 10 fold
same,conversion of C-SNAF to C-SNAF-cycl,[4],more than 90%
same,conversion of C-SNAF to C-SNAF-cycl,[5],more than 90%
same,time of nearly complete elimination from the body,[6],≤ 12 h
same,blood half-life,"[6]; Cy5.5 fluorescence of blood, n = 5",1.0 ± 0.45 h
same,half-life,[7],> 6 h
same,"increase in tumor fluorescence signal, DOX-treated compared to saline-treated mice","[8]; 5 nmol i.v., 3X DOX 8 mg/kg, by 4 h, n = 5",1.6 fold
same,time of maximum tumor fluorescence after administration,"[8]; 5 nmol i.v., n = 5",1 h
same,tumor fluorescence relative to saline-treated mice,"[8]; after single dose of DOX (1X DOX), 2 h after C-SNAF, n = 4",moderate increase in tumor fluorescence
same,tumor fluorescence relative to saline and 1X DOX,"[8]; after third round of DOX, same animals, n = 4",significant fluorescence enhancement
same,amount of C-SNAF-cycl in DOX-treated relative to saline-treated tumor lysates (HPLC),HeLa tumor lysates,significantly greater amount of C-SNAF-cycl
"COc1cccc2c1C(=O)c1c(O)c3c(c(O)c1C2=O)C[C@@](O)(C(=O)CO)C[C@@H]3O[C@H]1C[C@H](N)[C@H](O)[C@H](C)O1 [DOX, doxorubicin]","increase in caspase-3/7 activity, DOX-treated relative to saline-treated tumors",[9],1.9 fold
same,tumor size change,HeLa tumor xenograft; following 1X DOX 8 mg/kg i.v.,no significant size difference
same,tumor size change,HeLa tumor xenograft; following the third round of DOX 8 mg/kg i.v.,significant size reduction
"COC(=O)C[C@H](NC(=O)[C@H](C)NC(=O)[C@@H](NC(=O)OCc1ccccc1)C(C)C)C(=O)CF [Z-VAD-fmk, reference compound] (Cbz-Val-Ala-Asp(OMe)-CH2F)",effect of caspase inhibitor on labeling by C-SNAF,"[2]; Z-VAD-fmk 50 μM, 30 min before C-SNAF 2 μM, STS-treated HeLa",abrogated
